According to ChEMBL document CHEMBL1128333, “Derivatives of cis-2-amino-8-hydroxy-1-methyltetralin: mixed 5-HT1A-receptor agonists and dopamine D2-receptor antagonists” (J Med Chem, 1995):

How the values were obtained:
Rattus norvegicus [1] = species on record: Rattus norvegicus; assay: 5-HIAA (5-Hydroxyindoleacetic acid) content of rat hippocampus reflecting 5-HT metabolism and turnover; format: functional; set-up: concentration or dose not given beside the values
In short: (§1)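 Male Sprague–Dawley rats (260–310 g) received compound sc in 0.9% NaCl; saline controls. Rats were decapitated 35–45 min post-injection, and hippocampus and striatum were dissected and frozen. Tissue was homogenized in 0.1 M perchloric acid with α-methyl-5-hydroxytryptophan as internal standard, centrifuged and filtered, then analysed by HPLC-EC at 0.85 V (mobile phase pH 2.69, 35 °C). Values are percent of control, mean ± SEM.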

Rattus norvegicus [2] = assay: Cage leaving response was studied in rats after subcutaneous administration of 1 uM/Kg of compound; 0/7; format: functional
Rattus norvegicus [3] = species on record: Rattus norvegicus; assay: DOPAC (3,4-dihydroxyphenylacetic acid) content of rat striatum reflecting DA metabolism and turnover; format: functional; set-up: concentration or dose not given beside the values; in short: as §1
Rattus norvegicus [4] = species on record: Rattus norvegicus; assay: HVA (Homovanillic acid)content of rat striatum reflecting DA metabolism and turnover; format: functional; set-up: concentration or dose not given beside the values
Rattus norvegicus [5] = species on record: Rattus norvegicus; assay: 5-HT content of rat hippocampus reflecting 5-HT metabolism and turnover; format: functional; set-up: concentration or dose not given beside the values; in short: as §1
Rattus norvegicus [6] = assay: Forepaw treading (FPT) behavior was studied in rats after subcutaneous administration of 1 uM/Kg of compound; 7/7; format: functional
In short: (§2)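 Test compounds were given at 32 μmol/kg and the reference 5-HT1A agonist at 1 μmol/kg. Flat body posture, forepaw treading and hind limb abduction were each scored as absent or present. Values are animals showing the behavior out of animals tested, analysed by Fisher's exact test. Male Sprague–Dawley rats, 260–310 g.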

Rattus norvegicus [7] = assay: Flat body posture behavior was studied in rats after subcutaneous administration of 1 uM/Kg of compound; 7/7; format: functional; in short: as §2
Rattus norvegicus [8] = assay: Change in body temperature was studied in rats upon subcutaneous administration of 1 uM/Kg of compound; format: functional
In short: (§3)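 Rectal temperature was taken with an electrical thermometer, probe inserted 3.5 cm, before and 30 min after sc injection in 0.9% NaCl. Values are the change from the preinjection reading, analysed by Tukey HSD versus saline-treated rats. Male Sprague–Dawley rats, 260–310 g.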

Rattus norvegicus [9] = species on record: Rattus norvegicus; assay: DA (dopamine) content of rat striatum reflecting DA metabolism and turnover; format: functional; in short: as §1
Rattus norvegicus [10] = assay: Flat body posture behavior was studied in rats after subcutaneous administration of 32 uM/Kg of compound; 0/4; format: functional; in short: as §2
D(2) dopamine receptor = D(2) dopamine receptor (Homo sapiens, UniProt P14416); assay: In vitro binding affinity towards human Dopamine receptor D2A was determined in mouse fibroblast LtK cells using [3H]raclopride; format: cell-based
In short: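 Membranes from Ltk− mouse fibroblasts stably expressing human D2A receptors, at 80–100 pM receptor. Buffer was 50 mM Tris-HCl, 120 mM NaCl, 5 mM KCl, 1.5 mM CaCl2, 4 mM MgCl2, 1 mM EDTA, pH 7.4. Incubation with [3H]raclopride was 60 min at 22 °C, in duplicate, with 1 μM (+)-butaclamol for nonspecific binding. Bound ligand was separated on GF/B filters; data were fitted by nonlinear regression.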

Rattus norvegicus [11] = assay: Forepaw treading (FPT) behavior was studied in rats after subcutaneous administration of 32 uM/Kg of compound; 0/4; format: functional; in short: as §2
Rattus norvegicus [12] = species on record: Rattus norvegicus; assay: Ratio of serotonin turnover (5HIAA to 5-HT) in rat brain hippocampus compared to control; format: functional; in short: as §1
Rattus norvegicus [13] = assay: Change in body temperature in rats after subcutaneous administration; format: functional; in short: as §3
Rattus norvegicus [14] = species on record: Rattus norvegicus; assay: Ratio of turnover (DOPAC to DA) in rat brain striatum compared to control.; format: functional; in short: as §1
Rattus norvegicus [15] = assay: Cage leaving response was studied in rats after subcutaneous administration of 32 uM/Kg of compound; 1/4; format: functional
[16] = target: T1, 5-hydroxytryptamine receptor 1A (Rattus norvegicus, UniProt P19327); assay: Binding affinity for 5-hydroxytryptamine 1A receptor in rat brain tissue using [3H]8-OH-DPAT as radioligand; format: tissue-based
T1 sequence (P19327 whole entry): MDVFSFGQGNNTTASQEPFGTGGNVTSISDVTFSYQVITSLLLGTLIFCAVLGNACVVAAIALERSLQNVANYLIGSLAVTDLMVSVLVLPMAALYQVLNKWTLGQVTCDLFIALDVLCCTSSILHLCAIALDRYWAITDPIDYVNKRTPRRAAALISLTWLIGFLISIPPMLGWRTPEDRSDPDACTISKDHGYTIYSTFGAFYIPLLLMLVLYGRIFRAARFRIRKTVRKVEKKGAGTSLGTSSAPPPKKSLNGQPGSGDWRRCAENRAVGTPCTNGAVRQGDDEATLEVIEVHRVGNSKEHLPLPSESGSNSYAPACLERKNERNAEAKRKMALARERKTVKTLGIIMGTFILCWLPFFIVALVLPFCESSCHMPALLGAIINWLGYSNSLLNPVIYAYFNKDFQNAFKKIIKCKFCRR
In short: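 Membranes from male Sprague–Dawley rat cortex plus hippocampus, homogenized in 50 mM Tris-HCl with 4.0 mM CaCl2 and 5.7 mM ascorbic acid, pH 7.5, and preincubated 10 min at 37 °C with 10 μM pargyline. Assay used 5 mg/mL tissue and 2 nM [3H]-8-OH-DPAT, 10 min at 37 °C. Nonspecific binding was defined with 10 μM 5-HT. Bound ligand was separated on GF/B filters and counted; data were fitted by nonlinear regression.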

Rattus norvegicus [17] = assay: Forepaw treading (FPT) behavior was studied in rats after subcutaneous administration of 32 uM/Kg of compound; 0/5; format: functional
Rattus norvegicus [18] = assay: Flat body posture behavior was studied in rats after subcutaneous administration of 32 uM/Kg of compound; 0/5; format: functional
Rattus norvegicus [19] = assay: Cage leaving response was studied in rats after subcutaneous administration of 32 uM/Kg of compound; 3/5; format: functional
Rattus norvegicus [20] = assay: Forepaw treading (FPT) behavior was studied in rats after subcutaneous administration of 32 uM/Kg of compound; 4/4; format: functional; in short: as §2
Rattus norvegicus [21] = assay: Flat body posture behavior was studied in rats after subcutaneous administration of 32 uM/Kg of compound; 4/4; format: functional; in short: as §2
Rattus norvegicus [22] = assay: Cage leaving response was studied in rats after subcutaneous administration of 32 uM/Kg of compound; 0/4; format: functional
Rattus norvegicus [23] = assay: Cage leaving response was studied in rats after subcutaneous administration of 32 uM/Kg of compound; 2/4; format: functional
Rattus norvegicus [24] = assay: Cage leaving response was studied in rats after subcutaneous administration of 32 uM/Kg of compound; 2/5; format: functional
Rattus norvegicus [25] = assay: Flat body posture behavior was studied in rats after subcutaneous administration of 32 uM/Kg of compound; 3/5; format: functional; in short: as §2
Rattus norvegicus [26] = assay: Cage leaving response was studied in rats after subcutaneous administration of 32 uM/Kg of compound; 1/5; format: functional

D(2) dopamine receptor, sequence (P14416 whole entry): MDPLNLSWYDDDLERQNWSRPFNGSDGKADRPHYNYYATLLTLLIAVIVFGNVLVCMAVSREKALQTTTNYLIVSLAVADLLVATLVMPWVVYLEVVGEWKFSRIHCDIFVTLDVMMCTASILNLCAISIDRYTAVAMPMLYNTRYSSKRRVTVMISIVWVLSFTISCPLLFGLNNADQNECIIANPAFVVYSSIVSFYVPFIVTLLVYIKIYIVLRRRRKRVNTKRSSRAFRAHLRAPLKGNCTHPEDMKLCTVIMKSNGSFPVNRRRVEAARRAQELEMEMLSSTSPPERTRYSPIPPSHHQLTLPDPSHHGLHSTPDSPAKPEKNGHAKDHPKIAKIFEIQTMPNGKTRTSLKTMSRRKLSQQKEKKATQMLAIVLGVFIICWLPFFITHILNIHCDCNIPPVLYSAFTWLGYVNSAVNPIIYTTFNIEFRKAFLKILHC

Compound	Control (Rattus norvegicus [1]) [%]	Control (Rattus norvegicus [3]) [%]	Control (Rattus norvegicus [4]) [%]	Control (Rattus norvegicus [5]) [%]	Control (Rattus norvegicus [9]) [%]	FBP (Rattus norvegicus [10])	Ki (D(2) dopamine receptor) [µM]	FPT (Rattus norvegicus [11])	Ratio (Rattus norvegicus [12])	Change of body temperature (Rattus norvegicus [13]) [°C]	Ratio (Rattus norvegicus [14])	Ki [16] [µM]	FPT (Rattus norvegicus [17])	further results
CCCN(CCC)[C@@H]1CCc2cccc(O)c2C1	80	109	105	130	108									Cage leaving (Rattus norvegicus [2]): 0; FPT (Rattus norvegicus [6]): 7; FBP (Rattus norvegicus [7]): 7; Change of body temperature (Rattus norvegicus [8]): -2.6 °C
CCCN(CCC)[C@H]1CCc2cccc(OC)c2[C@H]1C	79	80	53	81	118	0	1.05	0	96	-1.2	69	0.285		Cage leaving (Rattus norvegicus [15]): 1
CCCN(CCC)[C@H]1CCc2cccc(OS(=O)(=O)C(F)(F)F)c2[C@H]1C	91	107	99	97	107				80	0.1	99	0.236	0	FBP (Rattus norvegicus [18]): 0; Cage leaving (Rattus norvegicus [19]): 3
CCCN(CCC)[C@@H]1CCc2cccc(OC)c2[C@@H]1C	76	134	121	108	89		0.0339		70	-2.5	151	0.006		FPT (Rattus norvegicus [20]): 4; FBP (Rattus norvegicus [21]): 4; Cage leaving (Rattus norvegicus [22]): 0
CCCN(C(C)C)[C@@H]1CCc2cccc(OC)c2[C@@H]1C	104	102	105	86	99	0		0	116	0.1	102	0.116		Cage leaving (Rattus norvegicus [23]): 2
CCCN(C(C)C)[C@H]1CCc2cccc(OC)c2[C@H]1C	110	96	90	87	103	0		0	124	0	94	1.42		Cage leaving (Rattus norvegicus [23]): 2
CCCN(CCC)[C@H]1CCc2cccc(O)c2[C@H]1C	104	118	96	109	107	0		0	95	-0.3	112			Cage leaving (Rattus norvegicus [23]): 2
CCCN(CCC)[C@H]1CCc2cccc(C(=O)OC)c2[C@H]1C	112	97	104	86	96				131	-0.1	103	0.417	0	FBP (Rattus norvegicus [18]): 0; Cage leaving (Rattus norvegicus [24]): 2
CCCN(CCC)[C@H]1CCc2ccccc2[C@H]1C	112	92	111	107	113				104	0.1	81	> 1	0	FBP (Rattus norvegicus [18]): 0; Cage leaving (Rattus norvegicus [19]): 3
CCCN(CCC)[C@@H]1CCc2ccccc2[C@@H]1C	92	152	168	94	95		0.087		98	-0.7	164	0.049	0	FBP (Rattus norvegicus [25]): 3; Cage leaving (Rattus norvegicus [26]): 1
CCCN(CCC)[C@@H]1CCc2cccc(O)c2[C@@H]1C	88	225	196	121	83		0.03		72	-0.2	275			FPT (Rattus norvegicus [20]): 4; FBP (Rattus norvegicus [21]): 4; Cage leaving (Rattus norvegicus [22]): 0
